ChEMBL document CHEMBL1122260, “Synthesis and biological activity of prostaglandin lactones” (J Med Chem, 1983)
Active and inactive are the calls of the source. The rule behind the calls is not given here.

What was measured:
Gerbillinae [1] = experiment: Gerbil colon stimulation relative to PGE1 (100); Range is between (1-3); assay type: functional
Procedure, shortened: (§1)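 Isolated ascending colon from male gerbils (Meriones unguiculatus) mounted in de Jalon's solution (NaCl 154 mM, KCl 0.54 mM, CaCl2 0.27 mM, NaHCO3 1.78 mM, glucose 5.55 mM); isotonic contractions recorded with linear transducers in 5-mL baths.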

Rattus norvegicus [2] = organism: Rattus norvegicus; experiment: Blood pressure potency in rat relative to PGE1 (100); assay type: functional
Procedure, shortened: (§2)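 Mature female albino rats, pentobarbital anesthesia (30 mg/kg ip, supplemented as needed), pretreated with atropine sulfate (0.08 mg sc) and pentolinium tartrate (2 mg iv). Test solutions or emulsions injected via femoral vein; carotid arterial pressure recorded by transducer. Change in mmHg (rise or fall) compared with standards: PGE1 for depressor, PGF2α for pressor responses.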

[3] = Plasma hydrolysis of percent cross reaction of substrate with PGF2-alpha antisera; assay type: ADME, cell-free
Procedure, shortened: (§3)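 Substrates incubated with saline (control), hog liver esterase, or rat, monkey or human blood plasma for 2 h or 20 h; released PGF2α quantified by radioimmunoassay as cross-reactivity with PGF2α antisera. PGF2α itself served as assay positive control. Substrate cross-reaction with the antisera determined separately.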

Sus scrofa [4] = organism: Sus scrofa; experiment: Plasma hydrolysis following 2 h incubation with hog liver esterase; assay type: functional; procedure, shortened: as §3
Sus scrofa [5] = organism: Sus scrofa; experiment: Plasma hydrolysis following 20 hr incubation with hog liver esterase; assay type: functional; procedure, shortened: as §3
Homo sapiens [6] = organism: Homo sapiens; experiment: Plasma hydrolysis following 2 hr incubation with human plasma; assay type: functional; procedure, shortened: as §3
Homo sapiens [7] = organism: Homo sapiens; experiment: Plasma hydrolysis following 20 hr incubation with human plasma; assay type: functional; procedure, shortened: as §3
Monkey [8] = experiment: Plasma hydrolysis following 20 hr incubation with monkey plasma; assay type: functional, Cercopithecidae; procedure, shortened: as §3
Monkey [9] = experiment: Plasma hydrolysis following 2 hr incubation with monkey plasma; assay type: functional, Cercopithecidae; procedure, shortened: as §3
Rattus norvegicus [10] = organism: Rattus norvegicus; experiment: Plasma hydrolysis following 2 hr incubation with rat plasma; assay type: functional; procedure, shortened: as §3
Rattus norvegicus [11] = organism: Rattus norvegicus; experiment: Plasma hydrolysis following 20 hr incubation with rat plasma; assay type: functional; procedure, shortened: as §3
Rattus norvegicus [12] = experiment: in vivo urinary excretion of PGF2-alpha metabolite in rats, when administered sc (1 mg/rat) urinary excretion on day 1; assay type: functional, Urine
Rattus norvegicus [13] = experiment: in vivo urinary excretion of PGF2-alpha metabolite in rats, when administered sc (1 mg/rat) urinary excretion on day 2; assay type: functional, Urine
Gerbillinae [14] = experiment: Gerbil colon stimulation relative to PGE1 (100); Range is between (0.3-1); assay type: functional; procedure, shortened: as §1
Rattus norvegicus [15] = organism: Rattus norvegicus; experiment: Blood pressure potency in rat relative to PGE1 (100); compound is biphasic and weak.; assay type: functional, organism-based; procedure, shortened: as §2
Rattus norvegicus [16] = organism: Rattus norvegicus; experiment: Blood pressure potency in rat relative to PGE1 (100). Range is between (10-32); assay type: functional; procedure, shortened: as §2
Rattus norvegicus [17] = organism: Rattus norvegicus; experiment: Blood pressure potency in rat relative to PGE1 (100). Range is between (0.1-3); assay type: functional; procedure, shortened: as §2
Rattus norvegicus [18] = experiment: in vivo Urinary excretion of PGF2-alpha metabolite in rats, when administered sc (1 mg/rat) urinary excretion on day 2 Range is between (0.7-1.1).; assay type: functional, Urine
Rattus norvegicus [19] = experiment: in vivo Urinary excretion of PGF2-alpha metabolite in rats, when administered sc (1 mg/rat) urinary excretion on day 1 Range is between (1.3-1.6).; assay type: functional, Urine
Gerbillinae [20] = experiment: Gerbil colon stimulation relative to PGE1 (100); Range from (1-3); assay type: functional; procedure, shortened: as §1
Rattus norvegicus [21] = organism: Rattus norvegicus; experiment: Blood pressure potency in rat relative to PGF2-alpha (100); value ranges from (3-10); assay type: functional; procedure, shortened: as §2
Gerbillinae [22] = experiment: Gerbil colon stimulation relative to PGE1 (100); assay type: functional; procedure, shortened: as §1
Rattus norvegicus [23] = organism: Rattus norvegicus; experiment: Blood pressure potency in rat relative to PGF2-alpha (100). Range is between (0.3-1); assay type: functional; procedure, shortened: as §2
Gerbillinae [24] = experiment: Gerbil colon stimulation relative to PGE1 (100); Range is between (0.1-0.3); assay type: functional; procedure, shortened: as §1
Rattus norvegicus [25] = experiment: In vivo urinary excretion of PGF2-alpha metabolite in rats, when administered sc (1 mg/rat) urinary excretion on day 1 Range is between (31.9-155).; assay type: functional, Urine
Rattus norvegicus [26] = experiment: In vivo urinary excretion of PGF2-alpha metabolite in rats, when administered sc (1 mg/rat) urinary excretion on day 2 Range is between (2.2-5.6).; assay type: functional, Urine
Rattus norvegicus [27] = organism: Rattus norvegicus; experiment: Blood pressure potency in rat relative to PGF2-alpha (100). Range is between(3-10).
Gerbillinae [28] = experiment: Gerbil colon stimulation relative to PGE1 (100); Range from (0.1-0.3); assay type: functional; procedure, shortened: as §1
Rattus norvegicus [29] = organism: Rattus norvegicus; experiment: Blood pressure potency in rat relative to PGE1 (100); value ranges from (0.1-0.3); assay type: functional; procedure, shortened: as §2
Rattus norvegicus [30] = organism: Rattus norvegicus; experiment: Blood pressure potency in rat relative to PGE1 (100); value ranges from( 0.1-0.3); assay type: functional; procedure, shortened: as §2
Gerbillinae [31] = experiment: Gerbil colon stimulation relative to PGE1 (100); Range from (32-100); assay type: functional; procedure, shortened: as §1
Gerbillinae [32] = experiment: Gerbil colon stimulation relative to PGE1 (100); Ranges from (0.1-0.3); assay type: functional; procedure, shortened: as §1
Rattus norvegicus [33] = organism: Rattus norvegicus; experiment: Blood pressure potency in rat relative to PGE1 (100); IA means inactive; assay type: functional, organism-based; procedure, shortened: as §2
Rattus norvegicus [34] = organism: Rattus norvegicus; experiment: Blood pressure potency in rat relative to […]; T denotes toxic; assay type: organism-based; procedure, shortened: as §2
Rattus norvegicus [35] = organism: Rattus norvegicus; experiment: Blood pressure potency in rat relative to PGE1 (100); Range is between (1-3); assay type: functional; procedure, shortened: as §2
Rattus norvegicus [36] = organism: Rattus norvegicus; experiment: Blood pressure potency in rat relative to PGF2-alpha (100). Range is between (32-100).; assay type: functional; procedure, shortened: as §2
Gerbillinae [37] = experiment: Gerbil colon stimulation relative to PGE1 (100); Range from (0.3-1); assay type: functional; procedure, shortened: as §1
Rattus norvegicus [38] = experiment: in vivo urinary excretion of PGF2-alpha metabolite in rats, when administered sc (1 mg/rat) urinary excretion on day 2. Range is between (1.2-2.0); assay type: functional, Urine
Rattus norvegicus [39] = organism: Rattus norvegicus; experiment: Blood pressure potency in rat relative to PGF2-alpha (100); value ranges from (0.3-1); assay type: functional; procedure, shortened: as §2
Rattus norvegicus [40] = experiment: in vivo Urinary excretion of PGF2-alpha metabolite in rats, when administered sc (1 mg/rat) urinary excretion on day. c1(27.2-31.1); assay type: functional, Urine

## CCCCC[C@@H]1/C=C\C2C=CC(=O)[C@@H]2C/C=C\CCCC(=O)O1 (stereo not given in full)
Gerbillinae [1]
  Relative potency: 0.1
Rattus norvegicus [2]
  Relative potency: 0.1

## CCCCC[C@H](O)/C=C/[C@@H]1[C@@H](C/C=C\CCCC(=O)O)[C@@H](O)C[C@H]1O [DINOPROST]
[3]
  Cross reaction: 100%
Sus scrofa [4]
  Hydrolysis: 100%
Sus scrofa [5]
  Hydrolysis: 100%
Homo sapiens [6]
  Hydrolysis: 100%
Homo sapiens [7]
  Hydrolysis: 100%
Monkey [8]
  Hydrolysis: 100%
Monkey [9]
  Hydrolysis: 100%
Rattus norvegicus [10]
  Hydrolysis: 100%
Rattus norvegicus [11]
  Hydrolysis: 100%
Rattus norvegicus [12]
  Urinary excretion: 252 µg
Rattus norvegicus [13]
  Urinary excretion: 14.5 µg

## O=C1CCC/C=C\C[C@H]2C(=O)C[C@@H](O)C2/C=C\[C@@H](CCc2ccccc2)O1 (stereo not given in full)
Gerbillinae [14]
  Relative potency: 0.3
Rattus norvegicus [15]
  Relative potency: Weak

## CCCCC[C@@H](/C=C/C1[C@H](O)C[C@H](O)[C@@H]1C/C=C\CCCC(=O)O)OC(C)=O (stereo not given in full)
[3]
  Cross reaction: 2.4%
Sus scrofa [4]
  Hydrolysis: 59.1%
Sus scrofa [5]
  Hydrolysis: 85%
Homo sapiens [6]
  Hydrolysis: 3.3%
Homo sapiens [7]
  Hydrolysis: 6.8%
Monkey [8]
  Hydrolysis: 9.4%
Monkey [9]
  Hydrolysis: 3.6%
Rattus norvegicus [10]
  Hydrolysis: 18%
Rattus norvegicus [11]
  Hydrolysis: 25.7%

## CCCCC[C@H](O)/C=C/C1C(=O)C[C@@H]2OC(=O)CCC/C=C\C[C@H]12 (stereo not given in full)
Gerbillinae [14]
  Relative potency: 0.3
Rattus norvegicus [16]
  Relative potency: 10

## CCCCC[C@H](O)/C=C/C1[C@H](O)C[C@@H]2OC(=O)CCC/C=C\C[C@H]12 (stereo not given in full)
[3]
  Cross reaction: < 0.05%
Gerbillinae [1]
  Relative potency: 1
Sus scrofa [4]
  Hydrolysis: 0.2%
Sus scrofa [5]
  Hydrolysis: 1.8%
Homo sapiens [6]
  Hydrolysis: 0.06%
Homo sapiens [7]
  Hydrolysis: 0.4%
Monkey [8]
  Hydrolysis: 0.3%
Monkey [9]
  Hydrolysis: 0.06%
Rattus norvegicus [10]
  Hydrolysis: 0.2%
Rattus norvegicus [11]
  Hydrolysis: 0.8%
Rattus norvegicus [17]
  Relative potency: 0.1
Rattus norvegicus [18]
  Urinary excretion: 0.9 µg
Rattus norvegicus [19]
  Urinary excretion: 1.4 µg

## C[C@@](O)(/C=C/C1[C@H](O)C[C@@H]2OC(=O)CCC/C=C\C[C@H]12)CCc1ccccc1 (stereo not given in full)
Gerbillinae [20]
  Relative potency: 1
Rattus norvegicus [21]
  Relative potency: 3

## CCCCC[C@](C)(O)/C=C/C1[C@@H]2C[C@@H](O)[C@H]1C/C=C\CCCC(=O)O2 (stereo not given in full)
Gerbillinae [22]
  Relative potency: <0.1
Rattus norvegicus [23]
  Relative potency: 0.3

## CCCCC[C@@H]1/C=C\C2[C@H](O)C[C@H](O)[C@@H]2C/C=C\CCCC(=O)O1 (stereo not given in full)
[3]
  Cross reaction: 0.9%
Gerbillinae [24]
  Relative potency: 0.1
Sus scrofa [4]
  Hydrolysis: 55.3%
Sus scrofa [5]
  Hydrolysis: 75.6%
Homo sapiens [6]
  Hydrolysis: 55.6%
Homo sapiens [7]
  Hydrolysis: 57.9%
Monkey [8]
  Hydrolysis: 41.7%
Monkey [9]
  Hydrolysis: 8.4%
Rattus norvegicus [10]
  Hydrolysis: 51.4%
Rattus norvegicus [11]
  Hydrolysis: 58.7%
Rattus norvegicus [2]
  Relative potency: <0.1
Rattus norvegicus [25]
  Urinary excretion: 77.1 µg
Rattus norvegicus [26]
  Urinary excretion: 3.9 µg

## CCCCC[C@](C)(O)/C=C/C1[C@H](O)C[C@@H]2OC(=O)CCC/C=C\C[C@H]12 (stereo not given in full)
Gerbillinae [1]
  Relative potency: 1
Rattus norvegicus [27]
  Relative potency: 3

## CCCCC[C@@H]1/C=C\C2C(=O)CC(O)[C@@H]2C/C=C\CCCC(=O)O1 (stereo not given in full)
Gerbillinae [28]
  Relative potency: 0.1
Rattus norvegicus [29]
  Relative potency: 0.1

## CCCCC[C@](C)(O)/C=C/C1[C@H](O)C[C@@H]2OC(=O)C(F)(F)CC/C=C\C[C@H]12 (stereo not given in full)
Gerbillinae [20]
  Relative potency: 1
Rattus norvegicus [30]
  Relative potency: 0.1

## CCCCC(C)(C)[C@H](O)/C=C/C1[C@H](O)C[C@@H]2OC(=O)CCC/C=C\C[C@H]12 (stereo not given in full)
Gerbillinae [31]
  Relative potency: 32
Rattus norvegicus [29]
  Relative potency: 0.1

## CCCCC[C@@H]1/C=C\C2[C@H](O)CC(=O)[C@@H]2CCCCCCC(=O)O1 (stereo not given in full)
Gerbillinae [22]
  Relative potency: <0.1
Rattus norvegicus [2]
  Relative potency: <0.1

## CCCCC[C@@H]1/C=C\C2[C@H](O)C[C@H](O)[C@@H]2CCCCCCC(=O)O1 (stereo not given in full)
Gerbillinae [22]
  Relative potency: <0.1
Rattus norvegicus [2]
  Relative potency: <0.1

## O=C1CCC/C=C\C[C@@H]2C(/C=C\[C@@H](COc3ccccc3)O1)[C@H](O)C[C@@H]2O (stereo not given in full)
Gerbillinae [32]
  Relative potency: 0.1
Rattus norvegicus [33]
  Relative potency: inactive
Rattus norvegicus [34]
  Relative potency: Toxic

## CCCCC[C@@H]1/C=C\C2CCC(=O)[C@@H]2C/C=C\CCCC(=O)O1 (stereo not given in full)
Gerbillinae [28]
  Relative potency: 0.1
Rattus norvegicus [2]
  Relative potency: <0.1

## CCCCC[C@@H]1/C=C\C2[C@H](O)CC(=O)[C@@H]2C/C=C\CCCC(=O)O1 (stereo not given in full)
Gerbillinae [1]
  Relative potency: 1
Rattus norvegicus [35]
  Relative potency: 1

## O=C1CCC/C=C\C[C@@H]2C(/C=C\[C@@H](CCc3ccccc3)O1)[C@H](O)C[C@@H]2O (stereo not given in full)
Gerbillinae [22]
  Relative potency: <0.1
Rattus norvegicus [36]
  Relative potency: 32

## CCCCC[C@H](O)/C=C/C1[C@@H]2C[C@@H](O)[C@H]1C/C=C\CCCC(=O)O2 (stereo not given in full)
[3]
  Cross reaction: 0.09%
Gerbillinae [37]
  Relative potency: 0.3
Sus scrofa [4]
  Hydrolysis: 28.3%
Sus scrofa [5]
  Hydrolysis: 100%
Homo sapiens [6]
  Hydrolysis: 0.2%
Homo sapiens [7]
  Hydrolysis: 0.6%
Monkey [8]
  Hydrolysis: 15.5%
Monkey [9]
  Hydrolysis: 2.4%
Rattus norvegicus [10]
  Hydrolysis: 43%
Rattus norvegicus [11]
  Hydrolysis: 80.6%
Rattus norvegicus [38]
  Urinary excretion: 1.6 µg
Rattus norvegicus [39]
  Relative potency: 0.3
Rattus norvegicus [40]
  Urinary excretion: 27.2 µg
